# pIC50: −log10 of the molar value. Positions of bridges follow the written chain, without caps; N, C: chain ends. Non-standard residues stand in square brackets, D forms with d. Residues, ends and D or L forms follow the SMILES beside them. 1Nal = N[C@@H](Cc1cccc2ccccc12)C(=O)O; Lys(Me2) = CN(C)CCCC[C@H](N)C(=O)O
# Columns and labels:
# Format in all cases: cell-based
# [1] = target: Sodium channel protein type 9 subunit alpha (Homo sapiens, UniProt Q15858); assay: Inhibition of human Nav1.7 expressed in HEK293 cells assessed as inward peak current by ion-works quattro patch clamp electrophysiology method
# [2] = target: T1, Sodium channel protein type 5 subunit alpha (Homo sapiens, UniProt Q14524); assay: Inhibition of human Nav1.5 expressed in HEK293 cells assessed as inward peak current by ion-works quattro patch clamp electrophysiology method
# Summary of the method: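 Stable HEK293 line expressing human NaV1.5, recorded by population patch clamp on the IonWorks Quattro.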
# [3] = target: T1, Sodium channel protein type 5 subunit alpha; assay: Inhibition of human Nav1.5 expressed in HEK293 cells by whole cell patch clamp electrophysiology method
# Summary of the method: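 Stable HEK293 line expressing human NaV1.5, recorded on the PatchXpress 7000A. Percent inhibition versus concentration was pooled from at least 10 cells, with two to three points per concentration. The pooled set was fitted with a four-parameter Hill equation to give a single IC50 curve.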
# T1 sequence (Q14524 whole entry): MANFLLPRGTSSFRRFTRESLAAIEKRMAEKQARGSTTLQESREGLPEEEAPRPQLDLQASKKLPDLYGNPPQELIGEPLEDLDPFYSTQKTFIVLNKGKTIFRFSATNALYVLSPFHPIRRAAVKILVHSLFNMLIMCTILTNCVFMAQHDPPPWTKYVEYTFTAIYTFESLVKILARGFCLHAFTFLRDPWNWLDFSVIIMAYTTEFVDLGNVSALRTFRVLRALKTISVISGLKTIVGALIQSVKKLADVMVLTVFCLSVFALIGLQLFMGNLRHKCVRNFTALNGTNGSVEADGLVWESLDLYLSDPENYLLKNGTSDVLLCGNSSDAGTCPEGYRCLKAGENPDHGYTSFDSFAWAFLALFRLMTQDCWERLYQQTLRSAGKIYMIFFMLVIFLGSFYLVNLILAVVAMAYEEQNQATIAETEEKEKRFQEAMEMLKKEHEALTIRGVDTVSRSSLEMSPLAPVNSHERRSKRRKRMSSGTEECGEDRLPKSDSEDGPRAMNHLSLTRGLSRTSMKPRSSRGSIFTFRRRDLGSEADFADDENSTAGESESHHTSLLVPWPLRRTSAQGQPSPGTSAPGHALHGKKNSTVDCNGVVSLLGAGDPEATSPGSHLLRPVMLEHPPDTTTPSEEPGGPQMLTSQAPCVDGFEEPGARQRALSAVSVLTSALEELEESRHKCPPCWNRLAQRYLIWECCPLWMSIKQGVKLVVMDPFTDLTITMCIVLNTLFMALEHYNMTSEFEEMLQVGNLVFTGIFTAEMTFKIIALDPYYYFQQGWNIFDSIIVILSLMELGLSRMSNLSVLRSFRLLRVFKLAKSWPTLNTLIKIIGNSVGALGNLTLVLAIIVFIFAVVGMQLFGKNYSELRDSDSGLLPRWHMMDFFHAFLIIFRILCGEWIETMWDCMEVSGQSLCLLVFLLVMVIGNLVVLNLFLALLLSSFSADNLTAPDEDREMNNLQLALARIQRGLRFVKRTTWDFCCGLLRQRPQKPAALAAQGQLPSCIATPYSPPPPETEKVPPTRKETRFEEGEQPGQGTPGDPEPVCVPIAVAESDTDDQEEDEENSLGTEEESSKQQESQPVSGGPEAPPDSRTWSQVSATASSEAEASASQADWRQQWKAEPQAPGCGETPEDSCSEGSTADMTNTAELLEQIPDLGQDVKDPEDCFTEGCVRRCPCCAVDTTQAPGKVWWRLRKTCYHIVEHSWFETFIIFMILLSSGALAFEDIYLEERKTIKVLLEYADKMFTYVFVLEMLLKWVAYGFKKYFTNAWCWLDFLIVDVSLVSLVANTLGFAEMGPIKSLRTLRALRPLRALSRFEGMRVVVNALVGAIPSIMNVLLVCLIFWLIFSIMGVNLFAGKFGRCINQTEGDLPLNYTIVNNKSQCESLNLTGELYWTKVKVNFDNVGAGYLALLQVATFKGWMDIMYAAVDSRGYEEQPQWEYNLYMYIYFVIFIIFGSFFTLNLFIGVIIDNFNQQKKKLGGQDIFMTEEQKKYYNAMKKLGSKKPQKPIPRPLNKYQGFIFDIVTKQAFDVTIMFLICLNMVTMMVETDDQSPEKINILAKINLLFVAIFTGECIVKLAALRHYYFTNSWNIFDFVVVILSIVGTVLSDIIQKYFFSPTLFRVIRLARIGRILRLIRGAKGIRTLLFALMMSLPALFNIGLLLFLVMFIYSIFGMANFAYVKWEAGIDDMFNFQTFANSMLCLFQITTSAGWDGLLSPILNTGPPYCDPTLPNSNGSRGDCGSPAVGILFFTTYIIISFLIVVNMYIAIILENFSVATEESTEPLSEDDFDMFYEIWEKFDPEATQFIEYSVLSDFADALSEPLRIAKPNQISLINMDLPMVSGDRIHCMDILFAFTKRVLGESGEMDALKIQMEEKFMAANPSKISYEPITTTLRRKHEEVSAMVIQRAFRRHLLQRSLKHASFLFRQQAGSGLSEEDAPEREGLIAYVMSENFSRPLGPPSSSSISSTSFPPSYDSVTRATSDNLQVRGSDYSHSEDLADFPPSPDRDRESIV
# Sodium channel protein type 9 subunit alpha, sequence (Q15858 whole entry): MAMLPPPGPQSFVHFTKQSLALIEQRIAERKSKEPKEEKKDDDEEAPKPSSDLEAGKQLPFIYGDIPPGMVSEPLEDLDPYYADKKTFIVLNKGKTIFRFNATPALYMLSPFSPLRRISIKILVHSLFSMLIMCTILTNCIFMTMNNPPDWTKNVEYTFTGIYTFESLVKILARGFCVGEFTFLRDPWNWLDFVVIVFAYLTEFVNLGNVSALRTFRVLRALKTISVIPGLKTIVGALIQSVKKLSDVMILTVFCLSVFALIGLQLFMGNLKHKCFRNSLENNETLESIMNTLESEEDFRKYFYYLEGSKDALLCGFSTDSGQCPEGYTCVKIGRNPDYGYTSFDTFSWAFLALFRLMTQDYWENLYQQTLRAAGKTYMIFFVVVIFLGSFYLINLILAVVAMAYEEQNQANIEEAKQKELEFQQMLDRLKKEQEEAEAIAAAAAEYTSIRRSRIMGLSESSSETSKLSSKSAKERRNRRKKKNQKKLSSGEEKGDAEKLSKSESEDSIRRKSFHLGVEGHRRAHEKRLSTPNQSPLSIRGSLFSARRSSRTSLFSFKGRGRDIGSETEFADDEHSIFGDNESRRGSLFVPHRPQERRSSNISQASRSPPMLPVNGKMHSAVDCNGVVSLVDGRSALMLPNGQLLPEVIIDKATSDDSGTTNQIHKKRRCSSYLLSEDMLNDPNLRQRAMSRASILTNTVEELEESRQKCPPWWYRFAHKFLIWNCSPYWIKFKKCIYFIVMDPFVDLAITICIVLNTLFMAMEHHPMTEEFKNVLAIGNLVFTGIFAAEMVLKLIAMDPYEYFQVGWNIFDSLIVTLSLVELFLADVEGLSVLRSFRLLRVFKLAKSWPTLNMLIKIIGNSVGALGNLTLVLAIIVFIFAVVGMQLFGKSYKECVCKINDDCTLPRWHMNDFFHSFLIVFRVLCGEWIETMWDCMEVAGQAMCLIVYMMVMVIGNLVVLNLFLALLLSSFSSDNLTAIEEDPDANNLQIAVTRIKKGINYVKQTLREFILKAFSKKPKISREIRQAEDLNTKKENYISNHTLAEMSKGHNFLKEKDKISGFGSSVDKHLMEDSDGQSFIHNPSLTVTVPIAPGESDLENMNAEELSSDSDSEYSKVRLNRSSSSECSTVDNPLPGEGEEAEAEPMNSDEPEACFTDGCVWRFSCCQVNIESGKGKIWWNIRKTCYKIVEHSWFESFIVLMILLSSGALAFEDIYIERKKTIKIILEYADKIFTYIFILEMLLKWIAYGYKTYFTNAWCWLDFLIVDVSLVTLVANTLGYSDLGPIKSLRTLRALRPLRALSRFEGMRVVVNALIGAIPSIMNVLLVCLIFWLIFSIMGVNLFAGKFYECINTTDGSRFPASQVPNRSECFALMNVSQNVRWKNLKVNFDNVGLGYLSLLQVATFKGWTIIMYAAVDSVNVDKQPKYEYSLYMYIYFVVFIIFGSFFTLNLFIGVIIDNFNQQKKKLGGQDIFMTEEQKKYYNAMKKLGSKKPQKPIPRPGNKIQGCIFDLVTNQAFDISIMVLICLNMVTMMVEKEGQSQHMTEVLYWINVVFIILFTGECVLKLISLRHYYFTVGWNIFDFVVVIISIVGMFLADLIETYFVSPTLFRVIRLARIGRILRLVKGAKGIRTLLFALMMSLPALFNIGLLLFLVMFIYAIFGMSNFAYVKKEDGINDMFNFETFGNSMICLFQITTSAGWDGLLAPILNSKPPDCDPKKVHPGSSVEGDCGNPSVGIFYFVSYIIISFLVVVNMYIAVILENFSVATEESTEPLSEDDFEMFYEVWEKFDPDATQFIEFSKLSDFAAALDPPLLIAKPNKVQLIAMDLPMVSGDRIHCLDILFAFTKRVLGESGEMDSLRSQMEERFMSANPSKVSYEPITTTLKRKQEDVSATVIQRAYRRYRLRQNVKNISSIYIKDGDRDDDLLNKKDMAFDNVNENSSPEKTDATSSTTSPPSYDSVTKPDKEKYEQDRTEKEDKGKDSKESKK
SMILES,pIC50 [1],pIC50 [2],pIC50 [3]
"CC[C@H](C)[C@@H]1NC(=O)[C@@H]2CSSC[C@@H]3NC(=O)[C@H](C(C)C)NC(=O)[C@H](CC(C)C)NC(=O)[C@H](CC(N)=O)NC(=O)[C@@H]4CCCN4C(=O)[C@H](CCCNC(=N)N)NC(=O)[C@H](CSSC[C@H](NC(=O)[C@@H](N)CC(=O)O)C(=O)N[C@@H](CC(C)C)C(=O)NCC(=O)N[C@@H](Cc4ccccc4)C(=O)N[C@@H](CCSC)C(=O)N[C@@H](CCCNC(=N)N)C(=O)N[C@@H](CCCCN)C(=O)N2)NC(=O)[C@H](CSSC[C@@H](C(=O)N[C@@H](CCCCN)C(=O)N[C@@H](Cc2cccc4ccccc24)C(=O)N[C@H](C(=O)N[C@@H](Cc2ccccc2)C(N)=O)C(C)C)NC(=O)[C@H](Cc2c[nH]c4ccccc24)NC(=O)[C@H](CCCCN)NC(=O)[C@H](Cc2cnc[nH]2)NC(=O)[C@H]([C@@H](C)O)NC(=O)[C@H](CCCNC(=N)N)NC(=O)[C@H](CO)NC3=O)NC(=O)[C@H](CCCCN)NC(=O)[C@H](CC(=O)O)NC(=O)[C@H](CC(N)=O)NC(=O)[C@H](CC(=O)O)NC(=O)[C@@H]2CCCN2C1=O (H-DCLGFMRKCIPDNDKCCRPNLVCSRTHKWCK[1Nal]VF-NH2; disulfide 2-17, 9-23, 16-30)",8.05,5.46,6.00
"CC[C@H](C)[C@@H]1NC(=O)[C@@H]2CSSC[C@@H]3NC(=O)[C@H](C(C)C)NC(=O)[C@H](CC(C)C)NC(=O)[C@H](CC(N)=O)NC(=O)[C@@H]4CCCN4C(=O)[C@H](CCCNC(=N)N)NC(=O)[C@H](CSSC[C@H](NC(=O)[C@@H](N)CC(=O)O)C(=O)N[C@@H](CC(C)C)C(=O)NCC(=O)N[C@@H](Cc4ccccc4)C(=O)N[C@@H](CCSC)C(=O)N[C@@H](CCCNC(=N)N)C(=O)N[C@@H](CCCCN)C(=O)N2)NC(=O)[C@H](CSSC[C@@H](C(=O)N[C@@H](CCCCN)C(=O)N[C@@H](Cc2ccc(O)cc2)C(=O)N[C@H](C(=O)N[C@@H](Cc2ccccc2)C(N)=O)C(C)C)NC(=O)[C@H](Cc2c[nH]c4ccccc24)NC(=O)[C@H](CCC(N)=O)NC(=O)[C@H](Cc2cnc[nH]2)NC(=O)[C@H]([C@@H](C)O)NC(=O)[C@H](CCCNC(=N)N)NC(=O)[C@H](CO)NC3=O)NC(=O)[C@H](CCCCN)NC(=O)[C@H](CC(=O)O)NC(=O)[C@H](CC(N)=O)NC(=O)[C@H](CC(=O)O)NC(=O)[C@@H]2CCCN2C1=O (H-DCLGFMRKCIPDNDKCCRPNLVCSRTHQWCKYVF-NH2; disulfide 2-17, 9-23, 16-30)",6.70,–,< 5.00
"CC[C@H](C)[C@@H]1NC(=O)[C@@H]2CSSC[C@@H]3NC(=O)[C@H](C(C)C)NC(=O)[C@H](CC(C)C)NC(=O)[C@H](CC(N)=O)NC(=O)[C@@H]4CCCN4C(=O)[C@H](CCCCN(C)C)NC(=O)[C@H](CSSC[C@H](NC(=O)[C@@H](N)CC(=O)O)C(=O)N[C@@H](CC(C)C)C(=O)NCC(=O)N[C@@H](Cc4ccccc4)C(=O)N[C@@H](CCSC)C(=O)N[C@@H](CCCNC(=N)N)C(=O)N[C@@H](CCCCN)C(=O)N2)NC(=O)[C@H](CSSC[C@@H](C(=O)N[C@@H](CCCCN)C(=O)N[C@@H](Cc2ccc(O)cc2)C(=O)N[C@H](C(=O)N[C@@H](Cc2ccccc2)C(N)=O)C(C)C)NC(=O)[C@H](Cc2c[nH]c4ccccc24)NC(=O)[C@H](CCCCN)NC(=O)[C@H](Cc2cnc[nH]2)NC(=O)[C@H]([C@@H](C)O)NC(=O)[C@H](CCCNC(=N)N)NC(=O)[C@H](CO)NC3=O)NC(=O)[C@H](CCCCN)NC(=O)[C@H](CC(=O)O)NC(=O)[C@H](CC(N)=O)NC(=O)[C@H](CC(=O)O)NC(=O)[C@@H]2CCCN2C1=O (H-DCLGFMRKCIPDNDKCC[Lys(Me2)]PNLVCSRTHKWCKYVF-NH2; disulfide 2-17, 9-23, 16-30)",–,< 5.30,< 5.00
